Results from publication PMC7591420 (Targeted Oncology, 2020).
Read-outs that look alike come from different tables or passages of the source.

Tests used:
[1] = system: patients; conditions: cited from earlier work
[2] = system: patients with solid tumors; conditions: intravenous monotherapy; cited from earlier work
[3] = copanlisib 0.4 mg/kg as monotherapy; cited from earlier work
[4] = system: patients with advanced solid tumors; format: in vivo, human; conditions: all cohorts
How it was run: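 Open-label, non-randomized multicenter escalation plus expansion, 28-day cycles. PI3K inhibitor 0.2–0.8 mg/kg IV over 1 h on days 1, 8, 15 or 1, 8, 15, 22 (max 65 mg); MEK inhibitor 30–50 mg BID orally, continuous from day 4 or 4 days on/3 off from day 6. DLTs assessed in cycle 1; adverse events graded by NCI CTCAE v4.0.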

[5] = Plasma pharmacokinetics of copanlisib; format: in vivo, human; conditions: for Cmax / AUC(0-t): human, plasma, intravenous, cycle 1 day 1, copanlisib alone, geometric mean (% CV); for AUC(0-t): AUC(0–25)
[6] = system: patients with advanced cancer; conditions: cited from earlier work
[7] = Plasma pharmacokinetics of refametinib; format: in vivo, human; conditions: for AUC(0-t) / Cmax: human, plasma, oral, cycle 1 day 14, refametinib alone, geometric mean (% CV); for AUC(0-t): AUC(0–8)
[8] = 0.4 mg/kg, cohort 2C: copanlisib 0.4 mg/kg weekly, refametinib 30 mg BID
[9] = 0.4 mg/kg, expansion cohort: copanlisib 0.4 mg/kg weekly, refametinib 30 mg BID
[10] = 30 mg, cohort 2C: copanlisib 0.4 mg/kg weekly, refametinib 30 mg BID
[11] = 30 mg, expansion cohort: copanlisib 0.4 mg/kg weekly, refametinib 30 mg BID

SMILES: O=C(NOCCO)c1cc(CN2OCCCC2=O)c(F)c(F)c1Nc1ccc(I)cc1F [RO4987655]
- incidence of ophthalmologic toxicities [1]: 27%

SMILES: COc1c(OCCCN2CCOCC2)ccc2c1N=C(NC(=O)c1cnc(N)nc1)N1CCN=C21 [copanlisib]
- maximum tolerated dose (MTD), single agent [2]: 0.8 mg/kg
- activity of 0.4 mg/kg versus 0.8 mg/kg [3]: less active than 0.8 mg/kg
- Patients with dose modifications attributed to copanlisib-related TEAEs ([4]; N = 64): 39.1%
- Patients with TEAEs considered related to copanlisib ([4]; N = 64, given with refametinib): 93.8%
- Cmax ([5]; 0.2 mg/kg, cohort 1: copanlisib 0.2 mg/kg 3 weeks on/1 week off, refametinib 30 mg BID): 126 ng/mL
- AUC(0-t) [5, 8]: 725 ng·h/mL
- AUC(0-t) [5, 9]: 890 ng·h/mL
- Cmax [5, 8]: 241 ng/mL
- Cmax [5, 9]: 312 ng/mL
- Cmax ([5]; cohort 2): 189 ng/mL
- median time of Cmax, range over cohorts ([5]; single infusion 0.2–0.8 mg/kg, cycle 1, day 1): 0.50 to 1.03 h
- copanlisib Cmax and AUC(0–25), day 1 (alone) versus day 15 (with refametinib) ([5]; within each cohort): comparable between day 1 and day 15

SMILES: COc1cc(F)c(F)c(Nc2ccc(I)cc2F)c1NS(=O)(=O)C1(C[C@H](O)CO)CC1 [refametinib]
- MTD, single agent ([6]; oral, twice daily (BID), monotherapy): 50 mg
- partial response rate ([6]; refametinib monotherapy): 2%
- stable disease ([6]; refametinib monotherapy): 16%
- Patients with dose modifications attributed to refametinib-related TEAEs ([4]; N = 64): 53.1%
- Patients with TEAEs considered related to refametinib ([4]; N = 64, given with copanlisib): 95.3%
- AUC(0-t) ([7]; 30 mg, cohort 1: copanlisib 0.2 mg/kg 3 weeks on/1 week off, refametinib 30 mg BID): 2510 ng·h/mL
- AUC(0-t) ([7]; 30 mg, cohort 2B: copanlisib 0.6 mg/kg 3 weeks on/1 week off, refametinib 30 mg BID): 3750 ng·h/mL
- AUC(0-t) [7, 10]: 4770 ng·h/mL
- AUC(0-t) ([7]; 30 mg, cohort 3A: copanlisib 0.8 mg/kg 3 weeks on/1 week off, refametinib 30 mg BID): 4530 ng·h/mL
- AUC(0-t) [7, 11]: 5310 ng·h/mL
- Cmax [7, 10]: 873 ng/mL
- Cmax [7, 11]: 845 ng/mL
- AUC(0-t) ([7]; cohort 2): 5110 ng·h/mL
- Cmax ([7]; cohort 2): 943 ng/mL
- median time of Cmax, range over cohorts ([7]; multiple doses of refametinib 30 mg or 50 mg BID): 1.50 to 4.00 h

SMILES: CC(=O)Nc1cccc(-n2c(=O)n(C3CC3)c(=O)c3c(Nc4ccc(I)cc4F)n(C)c(=O)c(C)c32)c1 [trametinib]
- incidence of ophthalmologic toxicities ([1]; all-cause): 19%
